Assay outcomes from PubChem BioAssay.
Most compounds without a hit are left out; they make up all but 6.8% or so of the library.
AI-2 QS modul: modulators of Vibrio harveyi AI-2 quorum sensing system. Vibrio harveyi JMH597 AI-2 luminescence/OD600 ratio, 9 h; active compounds read low; strain lacks LuxN and CqsS sensors; 0 = neutral-control median. activity change, % at 7.5 µM. 300,000 compounds, 0.4% hits. AID 2094; in the data active = activity change below about -75%, passing the limit was not always enough; inconclusive = no clear call, values can overlap the other calls;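 note: luminescence divided by OD600 gain over 9 h not by final OD600 alone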
HSF-1 act: increases HSF-1 driven luciferase reporter signal. 300,000 compounds, 1.7% hits. activation, % at 9 µM. AID 504408. NIH3T3-HGL HSF-1 luciferase reporter, MG132, 8 h; 100% = twice DMSO control signal;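 active = mean replicate activation of at least 50% with a set share of replicates each reaching 50%; inconclusive = only one of those two conditions met; inactive = mean below 50% and too few replicates reaching it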
HCV core dimer: HCV core protein dimerization inhibition | TR-FRET GST/Flag-core106 dimerization, 1536-well | inhibition, % at 5 µM | 300,000 compounds, 0.33% hits | AID 1899;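 active = inhibition above the mean of all tested compounds plus 3 SD, set per screening campaign, cut at about 45% in these data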
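Test system: GST/Flag-tagged HCV core106 proteins; Medium: KF-containing HEPES buffer, pH 7.45, DTT, CHAPS, BSA; Times: compound-protein-antibody incubation 4 h at 22.5 °C; Detection: TR-FRET 671 and 617 nm emission; Benchmarks: wells lacking GST-core106 and wells with excess unlabelled core106.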
PHOSPHO1 inh: PHOSPHO1 (human) inhibition; recombinant PHOSPHO1, absorbance phosphatase assay; AID 1565; inhibition, % at 13.3 µM; Q8TCT1; 290,000 compounds, 1.1% hits; in the data active = inhibition above about 60%
Target sequence (Q8TCT1 whole entry, looked up): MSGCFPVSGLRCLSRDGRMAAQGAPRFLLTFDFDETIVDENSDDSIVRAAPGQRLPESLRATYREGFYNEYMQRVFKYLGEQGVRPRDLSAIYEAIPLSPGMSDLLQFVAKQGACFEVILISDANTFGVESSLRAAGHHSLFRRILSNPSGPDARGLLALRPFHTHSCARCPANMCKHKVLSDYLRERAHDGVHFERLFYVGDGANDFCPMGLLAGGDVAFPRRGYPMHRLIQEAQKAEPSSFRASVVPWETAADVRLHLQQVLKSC
HSF1 inh: HSF1 inhibition. 300,000 compounds, 0.77% hits. NIH3T3-HGL HSE-luciferase, MG132-induced, luminescence 8 h; active compounds read low. activity change, negative = inhibition, % at 7.5 µM (by protocol);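 active = more than half of replicate wells show activity change below -50%, luminescence cut by over half; inconclusive = some wells, but at most half, below -50%; inactive = no replicate well below -50%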;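 note: luciferase reports HSF-1 transcriptional activity via heat shock element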
ALR inh: human ALR oxidase inhibition via reduced H2O2; AID 485317; P55789; 290,000 compounds, 3.8% hits; inhibition, % (concentration not given with the values); purified ALR, DTT oxidation, H2O2 HRP-luminol luminescence;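 active = mean replicate inhibition above about 79%, with every replicate also reaching it, limit read from the data; inconclusive = only one of the two criteria met; inactive = mean below limit and not every replicate reaching it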
Target sequence (P55789 whole entry, looked up): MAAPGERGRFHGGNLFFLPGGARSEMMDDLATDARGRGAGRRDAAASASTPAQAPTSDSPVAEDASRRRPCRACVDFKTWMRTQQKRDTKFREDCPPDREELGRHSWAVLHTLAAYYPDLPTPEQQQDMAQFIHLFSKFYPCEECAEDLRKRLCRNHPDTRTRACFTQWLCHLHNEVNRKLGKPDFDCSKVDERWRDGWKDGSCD
Large screens that a line does not name were inactive.

CCOC(=O)C1CCN(c2c(Nc3ccc4c(c3)OCCO4)c(=O)c2=O)CC1	HSF1 inh -54 (no result: ALR inh)
COc1cccc(CN(C)C(=O)CCN=C2NS(=O)(=O)c3ccccc32)c1	none (no result: AI-2 QS modul, HSF-1 act, HCV core dimer, PHOSPHO1 inh, HSF1 inh)
COc1ccc(C(=O)OCn2nnc3ccccc3c2=O)cc1OC	none
Cc1ccc(NC(=O)c2cccc(C(=O)Nc3ccc(C)cc3C(=O)O)c2)c(C(=O)O)c1	ALR inh 98.6
CCS(=O)(=O)Nc1ccc(C2=NN(C(=S)Nc3ccccc3)C(c3ccco3)C2)cc1 (stereo not drawn)	none
NC(=S)Nc1cccc(Cl)c1	none
C/C(CC(=O)Nc1ccc2ccccc2c1)=N\NC(=O)c1cnccn1	HSF-1 act 74 (no result: ALR inh)
CC(C)c1ccc(NC2CCCN(C(=O)c3ccc(N4CCOCC4)cc3)C2)cc1 (stereo not drawn)	ALR inh 97.9
N/C(Cn1cncn1)=N\NC(=O)C(=O)Nc1cccc(C(F)(F)F)c1	PHOSPHO1 inh 60
Cc1ccccc1NC(=O)c1onc2c1CCCC2	none
CCOc1ccc(-c2nc3c(s2)CCc2onc(-c4ccc(OC)cc4)c2-3)cc1	none (no result: PHOSPHO1 inh)
Fc1cccc(CSc2ccc(-c3ccco3)nn2)c1	none
Cc1cccn2c(=O)c(C(=O)NC3CC(C)CC(C)(C)C3)c(O)nc12 (stereo not drawn)	none (no result: PHOSPHO1 inh)
S=c1[nH]nc(-c2ccc(Cl)cc2Cl)n1-c1ccccc1	none
Cc1sc2ncnc(SCC(=O)Nc3nc(-c4ccc(F)c(F)c4)cs3)c2c1C	none
COc1ccc(CCNC(=O)CCNC(=O)c2ccccc2Cl)cc1	none (no result: ALR inh)
CCOC(=O)CNC(=O)CSc1nnc(C)c(=O)[nH]1	HSF1 inh -81
O=C(CN1C(=O)NC2(CCCCCCC2)C1=O)NC1CCCc2ccccc21 (stereo not drawn)	PHOSPHO1 inh 172.7 (no result: ALR inh)
O=C(N/N=C/c1cccc(O)c1)N/N=C/c1cccc(O)c1	ALR inh 82
CC1(C)c2[nH]c3ccccc3c2C[C@@H]2C(=O)N(c3ccc(F)cc3F)C(=O)N21	none (no result: PHOSPHO1 inh)
O=C(Cc1ccccc1)NNC(=O)Cc1ccccc1	none
Cc1ccc2[nH]c3c(c2c1)CCC3=O	none
O=C(CN1C(=O)NC2(CCCC2)C1=O)Nc1ccccc1N1CCCC1	ALR inh 99.1
C/C(CCc1ccc2c(c1)OCO2)=N\NC(=S)NC(C)C	ALR inh 85
CCN(CC)c1ccc(NC(=O)c2nc3nc(C)cc(C(F)F)n3n2)cc1	PHOSPHO1 inh 78, ALR inh 99
O=C(O)c1ccc(N/N=C/c2ccc(F)c(F)c2)cc1	AI-2 QS modul -93.5 (no result: ALR inh)
O=C(O)c1ccccc1-c1ccccc1C(=O)Nc1ccc(F)cc1	none
Cc1ccc(-n2ncc3c2ncn2c(C)nnc32)cc1C	PHOSPHO1 inh 60 (no result: AI-2 QS modul, HSF-1 act, HSF1 inh)
Cc1ccc(S(=O)(=O)N2CCC(=O)N(CCOC(=O)NCc3ccccc3)CC2)cc1	none (no result: AI-2 QS modul, HSF-1 act, HSF1 inh)
O=C(O)Cn1cc(C(=S)N2CCOCC2)c2ccccc21	PHOSPHO1 inh 88, ALR inh 98
O=C(N/N=C/c1c(O)n(-c2ccc(Cl)cn2)c(=O)c2ccccc12)C1CC1	ALR inh 95
CCOc1ccc(N=Nc2c(N)[nH][nH]c2=O)cc1	HSF1 inh -77.9, ALR inh 98.6
COc1ccc(-c2cc(-c3ccccc3)c(C#N)c(S(C)(=O)=O)n2)cc1	HSF-1 act 70.6 (no result: AI-2 QS modul)
COc1ccc(-n2nc3c(c2NC(=O)COc2cccc(OC)c2)CS(=O)(=O)C3)cc1	none
O=C(O)c1ccc(N/N=C/c2cccc(C(F)(F)F)c2)cc1	AI-2 QS modul -93.5 (no result: PHOSPHO1 inh)
Cc1cc(Nc2ccccc2)n(-c2cccc(Cl)c2)n1	ALR inh 99
Cc1ccc2[nH]c(=O)c(C3C(C#N)=C(N)Oc4c3ccc3cccnc43)cc2c1 (stereo not drawn)	PHOSPHO1 inh 82.7
CCSC(=Nc1ccccc1)C1=C(O)COC1=O	none
N#CCSc1nc2cc(C(=O)N3CCC(C(N)=O)CC3)ccc2c2nc3ccccc3n12	ALR inh 98
Cn1cnc([N+](=O)[O-])c1SCC(=O)NN	ALR inh 88
O=C(CSc1nnc(-c2ccccc2F)n1C1CC1)Nc1cccnc1Cl	none
COc1cccc(N2CCN(CC(=O)NCc3cccs3)CC2)c1	ALR inh 99
Cc1c(Cl)c([N+](=O)[O-])nn1Cc1ccc(C(=O)Nc2ccc(Cl)cn2)o1	none
O=C(N/N=C/c1c(O)n(-c2ccc(Cl)cn2)c(=O)c2ccccc12)c1ccncc1	ALR inh 80
CCOC(=O)CS(=O)(=O)c1nc(-c2ccc(F)cc2)cc(C(F)(F)F)n1	HSF-1 act 88
Cc1ccccc1OCC(=O)Nc1cccc(C(=O)O)c1	none (no result: HSF-1 act, HCV core dimer, HSF1 inh, ALR inh)
Cc1csc(SCC(=O)NC(C)c2ccc(F)cc2)n1 (stereo not drawn)	none
COc1cc(/C=C2/SC(=O)NC2=O)ccc1OC(=O)c1ccco1	none
COc1ccc(NC(=O)Nc2ccc3nccnc3c2)cc1	ALR inh 100
CC(=O)Nc1cccc2c1C(=O)N(c1ccc(OC(C)=O)cc1)C2=O	none
CCOC(=O)CCS(=O)(=O)c1nc(-c2ccccc2)cc(C(F)(F)F)n1	HSF1 inh inconclusive, ALR inh 87
CCc1cc(C(=O)Cc2cnn(-c3ccccc3)c2)c(O)cc1O	none
Cc1ccc(NC(=O)CSc2nccn2Cc2ccco2)cc1	ALR inh 89.4
O=C(CN1CCN(S(=O)(=O)c2ccc(Br)cc2)CC1)c1ccc(O)c(O)c1	ALR inh 96
CCC(NC(=O)/C(=C\c1ccc2c(c1)OCO2)NC(C)=O)C(=O)O (stereo not drawn)	HSF-1 act 59
O=C(/C=C/c1ccc2c(c1)OCO2)N1CCN(c2n[nH]c(=O)[nH]c2=O)CC1	none
COc1ccc(-c2cnnc(N/N=C/c3ccc(O)c(OC)c3)n2)cc1	none
CCc1ccc(/C=N/NC(=O)Cc2cccn2C)cc1	ALR inh 96.1
COc1ccccc1/C=C(\C)C(=O)c1c(C)cc(C)[nH]c1=O	HSF-1 act 56.5
CC(C)(C)N(Cc1ccccc1)C(=O)COC(=O)c1ccccc1SCC(=O)N1CCCC1	none (no result: PHOSPHO1 inh)
CCn1c(SCC(=O)N/N=C/c2ccc(O)c(OC)c2)nc2ccccc21	ALR inh 99
CC1S/C(=N/N=C2CCCCC2)NC1=O (stereo not drawn)	none
COc1ccc(NC(=O)CCN2CCN(S(=O)(=O)c3ccc(OC)cc3)CC2)cc1	HSF1 inh -91
COCCC(=O)N1CCC(Oc2ccc(C(=O)NCc3nccn3C)cc2)CC1	none
O=C(COC(=O)c1cccc(-n2cnnn2)c1)c1ccc(Br)cc1	none (no result: PHOSPHO1 inh)
N/C(=N\OC(=O)c1ccccc1Cl)c1ccccn1	none
COc1cc(OC)cc(C(=O)Nn2cc(C(=O)Nc3ccc(F)cc3F)c3ccccc3c2=O)c1	none
COc1ccc(CCN(C)C2CCCN(S(=O)(=O)c3ccccc3F)C2)cc1OC (stereo not drawn)	none (no result: HCV core dimer, PHOSPHO1 inh)
